Measured values from ChEMBL document CHEMBL4190193, “Stachybotrysins A-G, Phenylspirodrimane Derivatives from the Fungus Stachybotrys chartarum” (J Nat Prod, 2017).

Legend:
[1] = test system: NCI-H460; assay: Cytotoxicity against human NCI-H460 cells assessed as reduction in cell viability after 96 hrs by MTT assay; format: cell-based; details: NCI-H460, 96 h
Summary of the method: (§1)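 MTT assay. Cells were grown in RPMI 1640 with 10% FBS, penicillin and streptomycin at 37 °C under 5% CO2, then seeded at 1200 cells/well. Compounds were added after 24 h at 10−4 to 10−8 M (five concentrations, final DMSO 0.1% v/v) and incubated 96 h. Absorbance was read at 570 nm. Paclitaxel was the positive control, with triplicates per concentration; IC50 was calculated from these.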

[2] = test system: BGC-823; assay: Cytotoxicity against human BGC823 cells assessed as reduction in cell viability after 96 hrs by MTT assay; format: cell-based; details: BGC-823, 96 h; summary of the method: as §1
[3] = test system: HepG2; assay: Cytotoxicity against human HepG2 cells assessed as reduction in cell viability after 96 hrs by MTT assay; format: cell-based; details: HepG2, 96 h; summary of the method: as §1
[4] = test system: Human immunodeficiency virus 1; assay: Antiviral activity against VSV-G pseudotyped HIV1 infected in human SupT1 cells after 48 hrs by firefly luciferase reporter gene assay; format: functional, organism-based; details: Human immunodeficiency virus 1, SUP-T1, 48 h
Summary of the method: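 293T cells (2 × 105) cotransfected with 0.6 μg pNL-Luc-E−-Vpu− and 0.4 μg pHIT/G. Supernatant harvested at 48 h, 0.45 μm filtered, capsid p24 quantified by antigen-capture ELISA. SupT1 cells infected at MOI 1, 37 °C, 48 h, with compound at several concentrations, each in triplicate. Efavirenz as control. Inhibition measured by firefly luciferase; IC50 calculated from it.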

[5] = test system: Influenza A virus; assay: Antiviral activity against VSV-G pseudotyped Influenza A virus infected in human SupT1 cells after 48 hrs by firefly luciferase reporter gene assay; format: functional, organism-based; details: SUP-T1, 48 h

Row | Compound | IC50 [1] | IC50 [2] | IC50 [3] | IC50 [4] | IC50 [5]
1 | Cc1cc(O)c2c(c1C=O)O[C@]1(C2)[C@H](C)CC[C@H]2C(C)(C)[C@H](O)CC[C@@]21C | 15.8 µM | 21.9 µM | 18.4 µM | 15.6 to 20.5 µM | –
2 | CC(=O)/C=C/c1c(CO)cc(O)c2c1O[C@]1(C2)[C@H](C)CC[C@H]2C(C)(C)[C@H](O)CC[C@@]21C | – | – | – | – | 12.4 to 23.4 µM
3 | C=C1CC[C@H]2C(C)(C)[C@H](O)CC[C@]2(C)[C@@]12Cc1c(O)cc(COC(C)=O)c(C=O)c1O2 | – | – | – | 15.6 to 20.5 µM | –
4 | CC(=O)C[C@@H]1OCc2cc(O)c3c(c21)O[C@]1(C3)[C@H](C)CC[C@H]2C(C)(C)[C@H](O)CC[C@@]21C | – | – | 24.6 µM | 15.6 to 20.5 µM | 12.4 to 23.4 µM
5 | CC(=O)O[C@@H]1CC[C@@]2(C)[C@@H](CC[C@@H](C)[C@]23Cc2c(O)cc(CO)c(C=O)c2O3)C1(C)C | – | – | – | 15.6 to 20.5 µM | –
6 | CC(=O)O[C@@H]1CC[C@@]2(C)[C@@H](CC[C@@H](C)[C@]23Cc2c(O)cc4c(c2O3)COC4=O)C1(C)C | – | – | – | – | 12.4 to 23.4 µM
7 | CC(=O)C[C@H]1OCc2cc(O)c3c(c21)O[C@]1(C3)[C@H](C)CC[C@H]2C(C)(C)[C@H](O)CC[C@@]21C | – | – | – | – | 12.4 to 23.4 µM
8 | CC(=O)O[C@@H]1CC[C@@]2(C)[C@@H](CC[C@@H](C)[C@]23Cc2c(O)cc(C)c(C=O)c2O3)C1(C)C | – | – | 24.7 µM | 15.6 to 20.5 µM | 12.4 to 23.4 µM
9 | CC(=O)O[C@H]1C(=O)[C@@]2(C)[C@H]([C@H](OC(=O)c3ccccc3)[C@]3(O)C[C@H](OC(=O)[C@H](O)[C@@H](NC(=O)c4ccccc4)c4ccccc4)C(C)=C1C3(C)C)[C@]1(OC(C)=O)CO[C@@H]1C[C@@H]2O [PACLITAXEL] | 0.001 µM | 0.0008 µM | 0.0063 µM | – | –
10 | NC(=O)c1ncn([C@@H]2O[C@H](CO)[C@@H](O)[C@H]2O)n1 [RIBAVIRIN] | – | – | – | – | 0.002 µM
